Source: ChEMBL document CHEMBL4152271, “Polypharmacological profile of 1,2-dihydro-2-oxo-pyridine-3-carboxamides in the endocannabinoid system” (Eur J Med Chem, 2018)
Calls of active or inactive are those of the source. The calls are words filed in the database; no cut-off is given here.

What was measured:
Monoglyceride lipase = molecular target: T1, Monoglyceride lipase (Homo sapiens, UniProt Q99685); assay: Inhibition of MAGL in human U937 cells using 2-OG containing […] as substrate preincubated for 30 mins followed by substrate addition and measured after 15 mins by liquid scintillation spectroscopic method; type: cell-based
T1 sequence (Q99685 whole entry): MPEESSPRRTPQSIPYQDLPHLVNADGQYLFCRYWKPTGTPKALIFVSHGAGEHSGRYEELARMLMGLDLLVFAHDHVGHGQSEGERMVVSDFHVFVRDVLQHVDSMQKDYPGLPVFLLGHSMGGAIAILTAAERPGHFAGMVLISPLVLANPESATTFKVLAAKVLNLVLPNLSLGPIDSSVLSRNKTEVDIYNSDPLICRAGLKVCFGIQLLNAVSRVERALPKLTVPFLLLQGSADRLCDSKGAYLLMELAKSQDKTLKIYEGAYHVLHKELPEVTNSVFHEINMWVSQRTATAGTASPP
In short: (§1)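 U937 cell homogenate (100 µg) in 10 mM Tris-HCl, 1 mM EDTA, pH 8, 0.1% fatty acid-free BSA. Compound at 10 µM screening concentration, 30 min at 37 °C. FAAH: 100 nM AEA with 1 nM [³H]AEA tracer. MAGL: 1 µM 2-OG with 1 nM tritiated tracer. Both 15 min at 37 °C, stopped with CHCl₃:MeOH (1:1), aqueous phase counted.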

Cannabinoid receptor 1 [1] = molecular target: T2, Cannabinoid receptor 1 (Homo sapiens, UniProt P21554); assay: Displacement of [3H]-CP55940 from human CB1 receptor expressed in CHO cell membranes after 90 mins
T2 sequence (P21554 whole entry): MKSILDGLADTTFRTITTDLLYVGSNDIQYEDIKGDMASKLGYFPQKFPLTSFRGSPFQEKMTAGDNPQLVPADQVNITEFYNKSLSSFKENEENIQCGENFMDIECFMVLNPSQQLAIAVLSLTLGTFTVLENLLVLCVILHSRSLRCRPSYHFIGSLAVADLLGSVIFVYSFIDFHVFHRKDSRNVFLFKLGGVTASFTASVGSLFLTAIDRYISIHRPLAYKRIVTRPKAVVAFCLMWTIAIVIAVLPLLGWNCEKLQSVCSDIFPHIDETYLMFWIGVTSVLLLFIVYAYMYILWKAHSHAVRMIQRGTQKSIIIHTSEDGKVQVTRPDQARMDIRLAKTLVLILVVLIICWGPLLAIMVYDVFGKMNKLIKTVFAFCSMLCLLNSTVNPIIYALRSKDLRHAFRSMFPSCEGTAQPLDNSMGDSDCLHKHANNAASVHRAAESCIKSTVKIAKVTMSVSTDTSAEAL

Cannabinoid receptor 2 [2] = molecular target: T3, Cannabinoid receptor 2 (Homo sapiens, UniProt P34972); assay: Displacement of [3H]-CP55940 from human CB2 receptor expressed in CHO cell membranes after 90 mins
T3 sequence (P34972 whole entry): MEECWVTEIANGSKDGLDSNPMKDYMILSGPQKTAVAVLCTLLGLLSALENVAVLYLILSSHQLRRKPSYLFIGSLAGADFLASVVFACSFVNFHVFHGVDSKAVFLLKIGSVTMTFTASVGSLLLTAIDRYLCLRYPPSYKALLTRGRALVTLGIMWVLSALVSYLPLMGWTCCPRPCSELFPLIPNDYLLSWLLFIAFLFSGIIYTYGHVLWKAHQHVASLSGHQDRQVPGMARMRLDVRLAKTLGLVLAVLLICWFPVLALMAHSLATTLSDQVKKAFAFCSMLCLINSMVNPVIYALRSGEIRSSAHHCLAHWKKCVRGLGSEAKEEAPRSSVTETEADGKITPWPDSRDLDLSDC
In short: (§2)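 Membranes expressing hCB1 or hCB2 (stably transfected CHO) in 50 mM Tris-HCl, 2.5 mM EDTA, 5 mM MgCl₂, 0.5% fatty acid-free BSA, pH 7.4. Nonspecific binding with 10 µM […]. GF/B filtration, radioactivity counted, Ki derived. Mean ± SD, at least 3 experiments in triplicate.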

Homo sapiens = species on record: Homo sapiens; assay: Selectivity ratio of Ki for human CB1 receptor to Ki for human CB2 receptor
In short: as §2, with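 “7.4. Incubated with compound and 0.5 nM [³H]CP55,940 for 90 min at 30 °C.” for “7.4.”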

[3] = molecular target: T4, Fatty-acid amide hydrolase 1 (Homo sapiens, UniProt O00519); assay: Inhibition of FAAH in human U937 cells using AEA containing [ethanolamine-1-3H]AEA as substrate preincubated for 30 mins followed by substrate addition and measured after 15 mins by liquid scintillation spectroscopic method; type: cell-based; in short: as §1
T4 sequence (O00519 whole entry): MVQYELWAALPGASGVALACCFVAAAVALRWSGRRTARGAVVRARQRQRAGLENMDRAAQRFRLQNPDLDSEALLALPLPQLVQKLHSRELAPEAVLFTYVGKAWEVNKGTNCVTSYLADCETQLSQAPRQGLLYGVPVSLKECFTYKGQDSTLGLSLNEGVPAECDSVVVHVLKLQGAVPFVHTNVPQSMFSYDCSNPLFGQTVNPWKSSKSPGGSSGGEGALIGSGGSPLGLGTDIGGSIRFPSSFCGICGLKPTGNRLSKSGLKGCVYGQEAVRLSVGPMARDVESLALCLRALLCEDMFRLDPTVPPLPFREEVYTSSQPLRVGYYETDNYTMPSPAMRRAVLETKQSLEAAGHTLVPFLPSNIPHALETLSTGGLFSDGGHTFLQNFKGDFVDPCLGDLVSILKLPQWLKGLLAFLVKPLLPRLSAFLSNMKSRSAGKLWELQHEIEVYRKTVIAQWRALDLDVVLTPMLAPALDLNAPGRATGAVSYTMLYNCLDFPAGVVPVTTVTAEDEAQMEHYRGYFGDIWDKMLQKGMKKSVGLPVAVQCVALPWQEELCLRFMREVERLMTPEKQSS

[4] = molecular target: T5, Monoacylglycerol lipase ABHD6 (Homo sapiens, UniProt Q9BV23); assay: Inhibition of human ABHD6 expressed in HEK293 cells using 2-OG as substrate preincubated for 30 mins followed by substrate addition and measured after 5 mins by liquid scintillation spectroscopic method; type: cell-based
T5 sequence (Q9BV23 whole entry): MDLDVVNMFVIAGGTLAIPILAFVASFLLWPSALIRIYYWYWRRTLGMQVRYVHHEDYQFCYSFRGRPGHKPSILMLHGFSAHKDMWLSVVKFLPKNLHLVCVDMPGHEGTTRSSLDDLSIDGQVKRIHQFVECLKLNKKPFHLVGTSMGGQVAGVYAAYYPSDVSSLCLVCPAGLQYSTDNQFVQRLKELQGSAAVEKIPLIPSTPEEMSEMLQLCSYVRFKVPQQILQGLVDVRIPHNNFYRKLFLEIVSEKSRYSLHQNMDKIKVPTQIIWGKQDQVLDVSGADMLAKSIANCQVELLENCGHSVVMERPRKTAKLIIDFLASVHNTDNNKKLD
In short: (§3)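 Homogenate (40 µg) of HEK293 cells stably transfected with hABHD6 or hABHD12, compound preincubated 30 min at 37 °C in […], 0.1% BSA, pH 7.6. DMSO vehicle; WWL70 10 µM or THL 20 µM as positive controls. 10 µM 2-OG added for 5 min at 37 °C, stopped with CHCl₃:MeOH. Aqueous phase counted; no-enzyme blanks and non-transfected HEK293 hydrolysis subtracted.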

[5] = molecular target: T6, Lysophosphatidylserine lipase ABHD12 (Homo sapiens, UniProt Q8N2K0); assay: Inhibition of human ABHD12 expressed in HEK293 cells using 2-OG as substrate preincubated for 30 mins followed by substrate addition and measured after 5 mins by liquid scintillation spectroscopic method; type: cell-based; in short: as §3
T6 sequence (Q8N2K0 whole entry): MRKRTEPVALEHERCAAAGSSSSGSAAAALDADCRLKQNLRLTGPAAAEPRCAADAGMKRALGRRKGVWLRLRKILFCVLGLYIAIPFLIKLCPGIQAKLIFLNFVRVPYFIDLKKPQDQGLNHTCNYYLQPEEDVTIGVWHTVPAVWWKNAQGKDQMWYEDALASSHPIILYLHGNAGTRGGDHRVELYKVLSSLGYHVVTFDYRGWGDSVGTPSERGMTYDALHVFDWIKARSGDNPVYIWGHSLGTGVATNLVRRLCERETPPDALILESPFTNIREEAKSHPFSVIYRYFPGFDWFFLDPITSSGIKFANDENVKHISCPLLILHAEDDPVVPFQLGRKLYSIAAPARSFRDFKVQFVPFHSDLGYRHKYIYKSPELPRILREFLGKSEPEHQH

U-937 [6] = assay: Inhibition of [ethanolamine-1-3H]AEA/unlabeled AEA uptake in human U937 cells preincubated for 15 mins followed by [ethanolamine-1-3H]AEA/unlabeled AEA addition and measured after 15 mins by scintillation counting method; type: functional, cell-based
In short: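 Intact U937 cells (0.5x10⁶ per sample) in RPMI, preincubated with compound for 15 min at 37 °C. Then 1 nM [ethanolamine-1-³H]AEA plus unlabeled AEA (final 100 nM) added for 15 min. Stopped by rapid filtration and ice-cold PBS/1% BSA washes, radioactivity counted. At least three experiments in triplicate, mean ± SD.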

Cannabinoid receptor 1 [7] = molecular target: T2, Cannabinoid receptor 1; assay: Agonist activity at human CB1 receptor expressed in CHO cell membranes after 90 mins by [35S]GTPgammaS binding assay; type: functional, cell-based
Cannabinoid receptor 2 [8] = molecular target: T3, Cannabinoid receptor 2; assay: Agonist activity at human CB2 receptor expressed in CHO cell membranes after 90 mins by [35S]GTPgammaS binding assay; type: functional
In short: (§4)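 Membranes (5 µg) of hCB2-expressing cells in 50 mM Tris-HCl, 3 mM MgCl₂, 0.2 mM EDTA, 100 mM NaCl, 0.5% fatty acid-free BSA, pH 7.4, with 10 µM GDP and 0.1 nM [³⁵S]GTPγS. Kept on ice, started by vehicle or compound, 90 min at 30 °C. Nonspecific binding with 10 µM GTPγS. Filtered on GF/B, radioactivity counted. At least three experiments in triplicate, mean ± SD.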

Cannabinoid receptor 2 [9] = molecular target: T3, Cannabinoid receptor 2; assay: Agonist activity at human CB2 receptor expressed in CHO cell membranes after 90 mins by [35S]GTPgammaS binding assay relative to control; type: functional; in short: as §4
U-937 [10] = assay: Cytotoxicity against human U937 cells assessed as decrease in cell viability at 0.6 to 40 uM after 48 hrs by MTT assay; type: functional, cell-based
In short: (§5)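 U251MG (EMEM, 10% FBS) or U937 (RPMI 1640, 10% FBS) cells plated at 4x10³/well for 24h, then exposed to compounds (0–40 µM) for 48 h at 37°C. MTT reduction, formazan read at 595 nm. Viability as % of untreated control. Five independent experiments in triplicate, mean ± SD, ANOVA with Bonferroni.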

U-251 = assay: Cytotoxicity against human U251MG cells assessed as decrease in cell viability at 0.6 to 40 uM after 48 hrs by MTT assay; type: functional, cell-based; in short: as §5

SMILES	IC50 (Monoglyceride lipase) [µM]	Ki (Cannabinoid receptor 1 [1]) [µM]	Ki (Cannabinoid receptor 2 [2]) [µM]	Ratio Ki (Homo sapiens)	IC50 [3] [µM]	IC50 [4] [µM]	IC50 [5] [µM]	IC50 (U-937 [6]) [µM]	EC50 (Cannabinoid receptor 1 [7]) [µM]	EC50 (Cannabinoid receptor 2 [8]) [µM]	Emax (Cannabinoid receptor 2 [9]) [%]	Activity (U-937 [10])	Activity (U-251)
COc1ccc(-c2ccn(Cc3ccc(F)cc3)c(=O)c2C(=O)NC2CCCCCC2)cc1	> 10	> 10	> 10	2 to 54	> 10	> 10	> 10	> 10					
Cc1ccnc(OCc2ccc(F)cc2)c1C(=O)NC1CCCCCC1	> 10	0.131	0.0463	2 to 54	> 10	> 10	> 10	0.58	0.229	0.031	127	Active	inactive
Cc1ccn(Cc2ccc(F)cc2)c(=O)c1C(=O)NC1CCCCCC1	> 10	0.0117	0.0059	2 to 54	8.8	> 10	> 10	1.8	0.069	0.0019	128	Active	inactive
Cc1c(-c2ccccc2)cn(Cc2ccc(F)cc2)c(=O)c1C(=O)NC1CCCCCC1	> 10	0.0231	0.0069	2 to 54	0.07	> 10	2.5		0.237	0.012	39	Active	inactive
COc1ccc(-c2cn(Cc3ccc(F)cc3)c(=O)c(C(=O)NC3CCCCCC3)c2-c2ccccc2)cc1	> 10	> 10	> 10	2 to 54	> 10	> 10	> 10	> 10					
CCCCCCC(C)(C)c1ccc([C@@H]2C[C@H](O)CC[C@H]2CCCO)c(O)c1											196		
COc1ccc(C(=O)c2c(C)n(CCN3CCOCC3)c3cc(I)ccc23)cc1										0.167	35		
O=C(NC1CCCCCC1)c1c(-c2ccccc2)c(Br)cn(Cc2ccc(F)cc2)c1=O	> 10	> 10	0.437	2 to 54	> 10	3	> 10	> 10		0.316	176		
O=C(NC1CCCCCC1)c1c(-c2ccccc2)ccn(Cc2ccc(F)cc2)c1=O	> 10	> 10	0.187	2 to 54	> 10	> 10	> 10	> 10		0.501	134	Active	inactive
COc1ccc(-c2cc(C(=O)NC3CCCCCC3)c(=O)n(Cc3ccc(F)cc3)c2)cc1												Active	inactive
COc1ccc(-c2c(Br)cn(Cc3ccc(F)cc3)c(=O)c2C(=O)NC2CCCCCC2)cc1	> 10	> 10	> 10	2 to 54	> 10	> 10	> 10	> 10					
O=C(NC1CCCCCC1)c1c(-c2ccccc2)c(-c2ccccc2)cn(Cc2ccc(F)cc2)c1=O	> 10	> 10	> 10	2 to 54	> 10	> 10	> 10	> 10					
